For 6 compounds, LD50 and MIC results are on record in ChEMBL document CHEMBL1671706 (Antimicrob Agents Chemother, 2010).

In brackets after ≈: the same amount, converted by molar mass.

Tested on in one series: not listed separately
The series can be described thus: Toxicity in po dosed female Sherman rat. The note with it: in vivo. It counts as organism-based.
What is called LD50 is the dose expected to kill half of the subjects tested. A higher LD50 goes with a less toxic substance. As to `Oc1ccc(Cl)cc1Cc1cc(Cl)ccc1O` [DICHLOROPHEN], the LD50 worked out at 1680 mg/kg.

In another series the test system is Bacillus anthracis. The series can be described thus: Antimicrobial activity against Bacillus anthracis by Etest.
Settings: not given
In kind it is functional.
Broadly, the MIC is the lowest concentration found to suppress growth. On to `CC1(C)S[C@@H]2[C@H](NC(=O)Cc3ccccc3)C(=O)N2[C@H]1C(=O)O` [PENICILLIN G], for which it took 0.02 µM (≈ 0.00669 µg/mL) to inhibit growth (MIC).
The same measure, in the same setting: the value for `CN(C)[C@@H]1C(O)=C(C(N)=O)C(=O)[C@@]2(O)C(O)=C3C(=O)c4c(O)cccc4[C@@](C)(O)[C@H]3C[C@@H]12` [TETRACYCLINE] was 0.07 µM (≈ 0.0311 µg/mL).

In another series the test system is Bacillus anthracis. Briefly: Antimicrobial activity against Bacillus anthracis Sterne 7702 by macrodilution method. It counts as functional.
Settings: not given
For the compound `Oc1ccc(Cl)cc1Cc1cc(Cl)cc(Cc2cc(Cl)ccc2O)c1O`, the MIC was 0.3 µM (≈ 0.123 µg/mL).
In the case of `Oc1ccc(Cl)cc1Cc1cc(Cl)cc(Cc2cc(Cl)cc(Cc3cc(Cl)cc(Cc4cc(Cl)ccc4O)c3O)c2O)c1O`, it took 1.3 µM (≈ 0.898 µg/mL) to inhibit growth (MIC).
In the case of `Oc1ccc(Cl)cc1Cc1cc(Cl)cc(Cc2cc(Cl)cc(Cc3cc(Cl)ccc3O)c2O)c1O`, inhibition of growth (MIC) required 0.16 µM (≈ 0.088 µg/mL).
On the same count and under the same terms, the value for `Oc1ccc(Cl)cc1Cc1cc(Cl)ccc1O` [DICHLOROPHEN] was 5 µM (≈ 1.35 µg/mL).

For the next series, the system named is Pseudomonas aeruginosa. Briefly: Antimicrobial activity against Pseudomonas aeruginosa K by macrodilution method. It counts as functional.
Settings: not given
The method, boiled down:
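Grown in Luria-Bertani medium at 37°C, shaking at 200 rpm, 16 h. NCCLS macrodilution with 5 × 10^5 cells/ml inoculum. Compounds in DMSO formed a 2-fold tube dilution series, with a control at equal DMSO. MIC was read visually as the lowest growth-preventing concentration in triplicate, periodically confirmed by no detectable A600.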
The compound `Oc1ccc(Cl)cc1Cc1cc(Cl)cc(Cc2cc(Cl)ccc2O)c1O` gave an MIC of 40 µM (≈ 16.4 µg/mL).
Same read-out and setting: the value for `Oc1ccc(Cl)cc1Cc1cc(Cl)cc(Cc2cc(Cl)cc(Cc3cc(Cl)cc(Cc4cc(Cl)ccc4O)c3O)c2O)c1O` was over 80 µM; that for `Oc1ccc(Cl)cc1Cc1cc(Cl)cc(Cc2cc(Cl)cc(Cc3cc(Cl)ccc3O)c2O)c1O` was over 80 µM.
The compound `Oc1ccc(Cl)cc1Cc1cc(Cl)ccc1O` [DICHLOROPHEN] returned an MIC of over 320 µM.

Another series concerns Staphylococcus aureus. Briefly: Antimicrobial activity against Staphylococcus aureus FRI 361 by macrodilution method.
Settings: not given
In kind it is functional. The method, boiled down:
(§1)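 Static culture in Luria-Bertani medium, 37°C, 14 h. NCCLS macrodilution, inoculum 5 × 10^5 cells/ml. Compounds in DMSO were 2-fold serially diluted through the inoculated tubes, with a DMSO-matched control. MIC is the lowest concentration preventing visible growth in triplicate, periodically confirmed by lack of absorbance at 600 nm.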
Turning to `Oc1ccc(Cl)cc1Cc1cc(Cl)cc(Cc2cc(Cl)ccc2O)c1O`, the MIC stood at 0.6 µM (≈ 0.246 µg/mL).
`Oc1ccc(Cl)cc1Cc1cc(Cl)cc(Cc2cc(Cl)cc(Cc3cc(Cl)cc(Cc4cc(Cl)ccc4O)c3O)c2O)c1O` showed an MIC of 5 µM (≈ 3.45 µg/mL).
Same read-out and setting: the value for `Oc1ccc(Cl)cc1Cc1cc(Cl)cc(Cc2cc(Cl)cc(Cc3cc(Cl)ccc3O)c2O)c1O` was 0.3 µM (≈ 0.165 µg/mL).
On the same count and under the same terms, the value for `Oc1ccc(Cl)cc1Cc1cc(Cl)ccc1O` [DICHLOROPHEN] was 20 µM (≈ 5.38 µg/mL).

For the next series, the system named is Enterococcus faecalis. Briefly: Antimicrobial activity against Enterococcus faecalis 1131 by macrodilution method. It counts as functional.
Settings: not given
The method, boiled down:
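Brain heart infusion medium, static, 37°C, 14 h. NCCLS macrodilution, starting inoculum 5 × 10^5 cells/ml. Compounds in DMSO were 2-fold serially diluted across the inoculated tubes, with a matched DMSO control. MIC is the lowest concentration with no visible growth in triplicate, sometimes verified as no detectable A600.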
In turn, `Oc1ccc(Cl)cc1Cc1cc(Cl)cc(Cc2cc(Cl)ccc2O)c1O` returned an MIC of 1.3 µM (≈ 0.533 µg/mL).
For the compound `Oc1ccc(Cl)cc1Cc1cc(Cl)cc(Cc2cc(Cl)cc(Cc3cc(Cl)cc(Cc4cc(Cl)ccc4O)c3O)c2O)c1O`, the MIC stood at 0.6 µM (≈ 0.415 µg/mL).
Same read-out and setting: the value for `Oc1ccc(Cl)cc1Cc1cc(Cl)cc(Cc2cc(Cl)cc(Cc3cc(Cl)ccc3O)c2O)c1O` was 0.3 µM (≈ 0.165 µg/mL); that for `Oc1ccc(Cl)cc1Cc1cc(Cl)ccc1O` [DICHLOROPHEN] was 80 µM (≈ 21.5 µg/mL).

Another series has as its system Caulobacter vibrioides. Briefly: Antimicrobial activity against Caulobacter crescentus CB15N by macrodilution method. In kind it is functional.
Settings: not given
A digest of the protocol:
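Peptone-yeast extract medium, 30°C, shaking at 200 rpm, 22 h. NCCLS macrodilution from 5 × 10^5 cells/ml. Compounds in DMSO given as a 2-fold tube series, with a control at the highest DMSO level. Endpoint is the lowest concentration preventing growth in triplicate by eye, periodically confirmed by absence of A600.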
Take `Oc1ccc(Cl)cc1Cc1cc(Cl)cc(Cc2cc(Cl)ccc2O)c1O`: 2.5 µM (≈ 1.02 µg/mL) was the least that counted as inhibitory (MIC).
Take `Oc1ccc(Cl)cc1Cc1cc(Cl)cc(Cc2cc(Cl)cc(Cc3cc(Cl)cc(Cc4cc(Cl)ccc4O)c3O)c2O)c1O`: the minimum inhibitory concentration (MIC) came to 5 µM (≈ 3.45 µg/mL).
Same read-out and setting: the value for `Oc1ccc(Cl)cc1Cc1cc(Cl)cc(Cc2cc(Cl)cc(Cc3cc(Cl)ccc3O)c2O)c1O` was 0.3 µM (≈ 0.165 µg/mL); that for `Oc1ccc(Cl)cc1Cc1cc(Cl)ccc1O` [DICHLOROPHEN] was 20 µM (≈ 5.38 µg/mL).

The subject of another series is Bacillus cereus. The series can be described thus: Antimicrobial activity against Bacillus cereus UW85 by macrodilution method. In kind it is functional.
Settings: not given
A digest of the protocol:
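Tube macrodilution per NCCLS. Strain grown in Luria-Bertani medium, 37°C, shaking at 200 rpm, 16 h. Inoculum 5 × 10^5 cells/ml. DMSO stocks diluted 2-fold through the tubes, with a DMSO-matched control. MIC is the lowest concentration without visible growth in triplicate, occasionally checked as no detectable absorbance at 600 nm.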
For the compound `Oc1ccc(Cl)cc1Cc1cc(Cl)cc(Cc2cc(Cl)ccc2O)c1O`, the lowest concentration to inhibit growth (MIC) was 0.3 µM (≈ 0.123 µg/mL).
Same read-out and setting: the value for `Oc1ccc(Cl)cc1Cc1cc(Cl)cc(Cc2cc(Cl)cc(Cc3cc(Cl)cc(Cc4cc(Cl)ccc4O)c3O)c2O)c1O` was 0.3 µM (≈ 0.207 µg/mL).
`Oc1ccc(Cl)cc1Cc1cc(Cl)cc(Cc2cc(Cl)cc(Cc3cc(Cl)ccc3O)c2O)c1O`: the MIC worked out at 0.08 µM (≈ 0.044 µg/mL).
On the same count and under the same terms, the value for `Oc1ccc(Cl)cc1Cc1cc(Cl)ccc1O` [DICHLOROPHEN] was 10 µM (≈ 2.69 µg/mL).

For another series, the system named is Escherichia coli. Briefly: Antimicrobial activity against Escherichia coli MC1000 by macrodilution method. In kind it is functional.
Settings: not given
The method, boiled down: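 Luria-Bertani medium, 30°C, shaking at 200 rpm, 14 h. Macrodilution per NCCLS aerobic criteria, with inoculum 5 × 10^5 cells/ml. DMSO-dissolved compounds were diluted 2-fold through the tubes, with a DMSO control. MIC is the lowest concentration preventing visible growth in triplicate, confirmed periodically by no absorbance at 600 nm.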
`Oc1ccc(Cl)cc1Cc1cc(Cl)cc(Cc2cc(Cl)ccc2O)c1O` registered an MIC of 5 µM (≈ 2.05 µg/mL).
Still for that read-out and setting: the value for `Oc1ccc(Cl)cc1Cc1cc(Cl)cc(Cc2cc(Cl)cc(Cc3cc(Cl)cc(Cc4cc(Cl)ccc4O)c3O)c2O)c1O` was over 80 µM.
`Oc1ccc(Cl)cc1Cc1cc(Cl)cc(Cc2cc(Cl)cc(Cc3cc(Cl)ccc3O)c2O)c1O` gave an MIC of over 80 µM.
Same read-out and setting: the value for `Oc1ccc(Cl)cc1Cc1cc(Cl)ccc1O` [DICHLOROPHEN] was 160 µM (≈ 43.1 µg/mL).

Tested on in the next series: not listed separately
The series can be described thus: Toxicity in po dosed male Sherman rat. The note with it: in vivo. In kind it is organism-based.
`Oc1ccc(Cl)cc1Cc1cc(Cl)ccc1O` [DICHLOROPHEN] registered an LD50 of 1510 mg/kg.

In another series the test system is Bacillus cereus. Briefly: Antimicrobial activity against Bacillus cereus. In kind it is functional.
Settings: not given
As to `Oc1ccc(Cl)cc1Cc1cc(Cl)cc(Cc2cc(Cl)ccc2O)c1O`, the lowest concentration to inhibit growth (MIC) was 0.3 µM (≈ 0.123 µg/mL).

Another series deals with Staphylococcus aureus. Briefly: Antimicrobial activity against Staphylococcus aureus FRI 100 by macrodilution method.
Settings: not given
In kind it is functional. The method, boiled down:
as §1
For `Oc1ccc(Cl)cc1Cc1cc(Cl)cc(Cc2cc(Cl)ccc2O)c1O`, the MIC was found to be 0.08 µM (≈ 0.0328 µg/mL).
`Oc1ccc(Cl)cc1Cc1cc(Cl)cc(Cc2cc(Cl)cc(Cc3cc(Cl)cc(Cc4cc(Cl)ccc4O)c3O)c2O)c1O`: the MIC was determined as 5 µM (≈ 3.45 µg/mL).
On the same count and under the same terms, the value for `Oc1ccc(Cl)cc1Cc1cc(Cl)cc(Cc2cc(Cl)cc(Cc3cc(Cl)ccc3O)c2O)c1O` was 0.16 µM (≈ 0.088 µg/mL).
Still for that read-out and setting: the value for `Oc1ccc(Cl)cc1Cc1cc(Cl)ccc1O` [DICHLOROPHEN] was 20 µM (≈ 5.38 µg/mL).
